Assay results as given in ChEMBL document CHEMBL5126550, “In Silico Optimized Stapled Peptides Targeting WASF3 in Breast Cancer” (2022).
Active and inactive are the calls of the source. The rule behind the calls is not given here. Square brackets hold non-standard residues; d marks the D form. Peptide text beside a SMILES is read from it. Gly(pent-4-enyl) = C=CCCC[C@H](N)C(=O)O

Tests used:
[1] = biological target: T1, Actin-binding protein WASF3 (Homo sapiens) (UniProt Q9UPY6); test: Degradation of WASF3 in human serum starved MDA-MB-231 cells assessed as reduction in ABI2 expression at 2 uM measured after 72 hrs by Western blot analysis; type: cell-based
T1 sequence (whole entry): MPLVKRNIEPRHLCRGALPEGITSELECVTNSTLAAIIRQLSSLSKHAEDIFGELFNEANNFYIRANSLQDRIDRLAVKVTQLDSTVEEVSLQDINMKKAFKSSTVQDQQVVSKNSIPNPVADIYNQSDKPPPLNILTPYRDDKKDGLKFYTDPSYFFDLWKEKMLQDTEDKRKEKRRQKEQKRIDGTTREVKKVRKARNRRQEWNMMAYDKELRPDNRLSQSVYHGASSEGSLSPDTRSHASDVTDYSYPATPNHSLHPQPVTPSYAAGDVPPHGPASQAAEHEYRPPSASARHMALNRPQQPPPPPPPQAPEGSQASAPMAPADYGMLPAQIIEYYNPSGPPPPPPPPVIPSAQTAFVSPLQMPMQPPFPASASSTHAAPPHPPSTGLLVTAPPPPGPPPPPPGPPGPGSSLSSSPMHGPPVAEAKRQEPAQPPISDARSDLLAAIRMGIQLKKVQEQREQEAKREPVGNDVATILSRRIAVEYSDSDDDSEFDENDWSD
Procedure, shortened: (§1)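 Cells treated 72 h with peptides or controls. Lysates immunoblotted for ABI2 and WASF3. Band densitometry from three independent Western blots.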

[2] = biological target: T1, Actin-binding protein WASF3 (Homo sapiens); test: Degradation of WASF3 in human serum starved MDA-MB-231 cells assessed as reduction in WASF3 expression at 2 uM measured after 72 hrs by Western blot analysis; type: cell-based; procedure, shortened: as §1
MDA-MB-231 [3] = test: Drug uptake in human MDA-MB-231 cells by measuring uptake of fluorescence intensity in cytoplasm at 10 uM measured after 4 hrs by fluorescence microscopy method; type: functional, cell-based
Procedure, shortened: (§2)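 Cells incubated 4 h with 5(6)-carboxyfluorescein-labeled peptide (2 μM or 10 μM) or DMSO. Cytoplasmic fluorescence imaged by fluorescence microscopy. n = 4.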

MDA-MB-231 [4] = test: Drug uptake in human MDA-MB-231 cells by measuring uptake of fluorescence intensity in cytoplasm at 10 uM measured after 4 hrs by fluorescence microscopy method
MDA-MB-231 [5] = test: Antiinvasive activity against human MDA-MB-231 cells assessed as reduction in cell motility at 2 uM incubated for 18 hrs by wound healing assay; type: functional, cell-based
MDA-MB-231 [6] = test: Antiinvasive activity against human MDA-MB-231 cells assessed as reduction in cell motility at 0.5 to 2 uM incubated for 18 hrs by wound healing assay relative to control; type: functional; parameters: scale not given: the % may be the effect or the level left; conditions: dose 0.5-2 µM
MDA-MB-231 [7] = test: Antiinvasive activity against human MDA-MB-231 cells assessed as reduction in cell motility incubated for 18 hrs by wound healing assay relative to control; type: functional, cell-based; conditions: dose 0.5-2 µM, DDE = dose-dependent effect
MDA-MB-231 [8] = test: Antiinvasive activity against human MDA-MB-231 cells assessed as reduction in number of invading cells incubated for 24 hrs by crystal violet staining based matrigel trans well migration assay; type: functional, cell-based; conditions: dose 0.5-2 µM, DDE = dose-dependent effect
Procedure, shortened: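 Matrigel invasion assay with peptide at 0.5–2 μM, scramble control (2 μM), reference peptide (10 μM) or DMSO. Invading cells fixed with paraformaldehyde, stained with crystal violet, imaged and counted in ImageJ. At least three independent assays; mean ± SD; one-way ANOVA with Bonferroni test.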

MDA-MB-231 [9] = test: Downregulation of MMP9 expression in human MDA-MB-231 cells at 2 uM measured after 72 hrs by immunoblot analysis; type: functional, cell-based
Procedure, shortened: (§3)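 Cells exposed 72 h to peptides, scramble control or vehicle. MMP9 protein levels measured by immunoblotting and quantified by densitometry across three independent blots. Levels compared against scramble control and vehicle.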

[10] = Downregulation of MMP9 expression in human MDA-MB-231 cells at 2 uM measured after 72 hrs by immunoblot analysis relative to control; type: functional; procedure, shortened: as §3
MDA-MB-231 [11] = test: Induction of WRC disruption in human MDA-MB-231 cells assessed as increase in actin stress fiber formation at 2 uM incubated for 4 hrs by phalloidin-iFluor 594 dye based inverted fluorescent microscopic method; type: functional, cell-based
Procedure, shortened: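 Cells treated 4 h with biotin-labeled peptides, scramble control or DMSO. Cells then fixed, permeabilized and stained with phalloidin-iFluor 594 to show polymeric actin stress fibers by fluorescence imaging. n = 4.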

MDA-MB-231 [12] = test: Drug uptake in human MDA-MB-231 cells by measuring uptake of fluorescence intensity in cytoplasm at 2 uM measured after 4 hrs by fluorescence microscopy method; type: functional, cell-based; procedure, shortened: as §2
[13] = biological target: Abl interactor 2 (Homo sapiens) (UniProt Q9NYB9); test: Binding affinity to ABI2 in human MDA-MB-231 cells at 2 uM measured after 4 hrs by measuring pulldown using streptavidin agarose resin by immunoblot analysis
Abl interactor 2 (Homo sapiens), sequence (Q9NYB9 whole entry, looked up): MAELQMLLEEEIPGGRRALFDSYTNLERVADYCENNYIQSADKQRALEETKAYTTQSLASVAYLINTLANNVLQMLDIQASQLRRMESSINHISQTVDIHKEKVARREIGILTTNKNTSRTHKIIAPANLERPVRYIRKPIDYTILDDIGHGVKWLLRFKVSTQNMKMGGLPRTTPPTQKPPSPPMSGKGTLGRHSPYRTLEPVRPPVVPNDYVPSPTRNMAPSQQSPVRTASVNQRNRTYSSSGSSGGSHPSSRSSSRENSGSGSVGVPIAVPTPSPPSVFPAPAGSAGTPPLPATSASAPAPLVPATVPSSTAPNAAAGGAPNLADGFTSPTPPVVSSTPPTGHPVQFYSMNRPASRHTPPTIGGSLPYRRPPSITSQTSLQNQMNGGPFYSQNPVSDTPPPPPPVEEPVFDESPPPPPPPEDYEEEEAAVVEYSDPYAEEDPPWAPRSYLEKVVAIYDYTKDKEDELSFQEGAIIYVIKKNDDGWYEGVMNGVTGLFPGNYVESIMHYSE

C=CCCC[C@H](NC(=O)[C@H](CO)NC(=O)[C@H](CC(N)=O)NC(=O)[C@@H](NC(=O)[C@H](CCCC=C)NC(=O)[C@H](CCCCN)NC(=O)[C@H](CCC(=O)O)NC(=O)[C@@H](N)CC(C)C)[C@@H](C)O)C(=O)N[C@@H](CC(C)C)C(=O)N[C@@H](C)C(=O)N[C@@H](CCCCN)C(=O)N[C@H](C(=O)N[C@H](C(=O)N[C@@H](CCCNC(=N)N)C(=O)N[C@@H](CCC(N)=O)C(=O)N[C@@H](CC(C)C)C(=O)O)[C@@H](C)CC)[C@@H](C)CC (H-LEK[Gly(pent-4-enyl)]TNS[Gly(pent-4-enyl)]LAKIIRQL-OH)
Activity [1]: Active
Activity [2]: Active
Drug uptake (MDA-MB-231 [3]; dose 10.0 µM): Active
Drug uptake (MDA-MB-231 [4]): Active

C=CCCC[C@H](NC(=O)[C@H](CO)NC(=O)[C@H](CC(C)C)NC(=O)[C@H](CCC(N)=O)NC(=O)[C@H](CCCC=C)NC(=O)[C@@H](NC(=O)[C@@H](NC(=O)[C@@H](N)CCCCN)[C@@H](C)CC)[C@@H](C)CC)C(=O)N[C@@H](CC(C)C)C(=O)N[C@@H](CO)C(=O)N[C@@H](CCCCN)C(=O)N[C@@H](Cc1cnc[nH]1)C(=O)N[C@@H](C)C(=O)N[C@@H](CCC(=O)O)C(=O)N[C@@H](CCCCN)C(=O)N[C@H](C(=O)N[C@@H](Cc1ccccc1)C(=O)NCC(=O)N[C@@H](CCC(=O)O)C(=O)N[C@@H](CC(C)C)C(=O)N[C@@H](Cc1ccccc1)C(=O)N[C@@H](CCCCN)C(=O)O)[C@@H](C)CC (H-KII[Gly(pent-4-enyl)]QLS[Gly(pent-4-enyl)]LSKHAEKIFGELFK-OH)
Activity (MDA-MB-231 [5]): Active

C=CCCC[C@H](NC(=O)[C@H](CCCNC(=N)N)NC(=O)[C@@H](NC(=O)[C@@H](NC(=O)[C@@H](N)CCCC=C)[C@@H](C)CC)[C@@H](C)CC)C(=O)N[C@@H](CC(C)C)C(=O)N[C@@H](CO)C(=O)N[C@@H](CCCCN)C(=O)N[C@@H](CC(C)C)C(=O)N[C@@H](CO)C(=O)N[C@@H](CCCCN)C(=O)N[C@@H](Cc1cnc[nH]1)C(=O)N[C@@H](C)C(=O)N[C@@H](CCC(=O)O)C(=O)N[C@@H](CCCCN)C(=O)N[C@H](C(=O)N[C@@H](Cc1ccccc1)C(=O)NCC(=O)N[C@@H](CCC(=O)O)C(=O)N[C@@H](CC(C)C)C(=O)N[C@@H](Cc1ccccc1)C(=O)N[C@@H](CCCCN)C(=O)O)[C@@H](C)CC (H-[Gly(pent-4-enyl)]IIR[Gly(pent-4-enyl)]LSKLSKHAEKIFGELFK-OH)
Activity (MDA-MB-231 [5]): Active

C=CCCC[C@H](NC(=O)[C@H](CO)NC(=O)[C@H](CC(C)C)NC(=O)[C@H](CCCCN)NC(=O)[C@H](CO)NC(=O)[C@H](CC(C)C)NC(=O)[C@H](CCC(N)=O)NC(=O)[C@H](CCCNC(=N)N)NC(=O)[C@@H](NC(=O)[C@@H](NC(=O)[C@@H](N)CCCCN)[C@@H](C)CC)[C@@H](C)CC)C(=O)N[C@@H](Cc1cnc[nH]1)C(=O)N[C@@H](C)C(=O)N[C@@H](CCC(=O)O)C(=O)N[C@@H](CCCC=C)C(=O)N[C@H](C(=O)N[C@@H](Cc1ccccc1)C(=O)NCC(=O)N[C@@H](CCC(=O)O)C(=O)N[C@@H](CC(C)C)C(=O)N[C@@H](Cc1ccccc1)C(=O)N[C@@H](CCCCN)C(=O)O)[C@@H](C)CC (H-KIIRQLSKLS[Gly(pent-4-enyl)]HAE[Gly(pent-4-enyl)]IFGELFK-OH)
Activity (MDA-MB-231 [5]): Active

C=CCCC[C@H](NC(=O)[C@H](CCCCN)NC(=O)[C@H](CO)NC(=O)[C@H](CC(C)C)NC(=O)[C@H](CCCC=C)NC(=O)[C@H](CO)NC(=O)[C@H](CC(C)C)NC(=O)[C@H](CCCCN)NC(=O)[C@H](CCCNC(=N)N)NC(=O)[C@@H](NC(=O)[C@@H](NC(=O)[C@@H](N)CCCCN)[C@@H](C)CC)[C@@H](C)CC)C(=O)N[C@@H](C)C(=O)N[C@@H](CCC(=O)O)C(=O)N[C@@H](CCCCN)C(=O)N[C@H](C(=O)N[C@@H](Cc1ccccc1)C(=O)NCC(=O)N[C@@H](CCC(=O)O)C(=O)N[C@@H](CC(C)C)C(=O)N[C@@H](Cc1ccccc1)C(=O)N[C@@H](CCCCN)C(=O)O)[C@@H](C)CC (H-KIIRKLS[Gly(pent-4-enyl)]LSK[Gly(pent-4-enyl)]AEKIFGELFK-OH)
Activity (MDA-MB-231 [6]): 48%
Activity (MDA-MB-231 [5]): Active
Activity (MDA-MB-231 [7]): Dde
Activity [1]: Active
Activity [2]: Active
Activity (MDA-MB-231 [8]): Dde
Activity (MDA-MB-231 [9]): Active
Activity [10]: 40%
Activity (MDA-MB-231 [11]): Active
Drug uptake (MDA-MB-231 [12]): Active
Drug uptake (MDA-MB-231 [3]; dose 2.0 µM, in the assay text read “at 2 uM” for “at 10 uM”): Active
Activity [13]: Active
